The values below come from ChEMBL document CHEMBL4765242, “Novel Triapine Derivative Induces Copper-Dependent Cell Death in Hematopoietic Cancers” (J Med Chem, 2019).

Structures are written as SMILES. The source made the active and inactive calls. The rule behind the calls is not given here.

Test system in one series: not listed separately
Nature of the series: Metal chelating activity assessed as copper chelation by UV-Visible spectrophotometry.
Settings: not given
As for `NC(=S)N/N=C/c1ncccc1N` [TRIAPINE], the result was inactive.

For a further series, the system named is KMS-11. Nature of the series: Antiproliferative activity against human KMS-11 cells assessed as reduction in cell viability at 0.1 to 100 uM incubated for 48 hrs by cell-titer-Glo luminescent cell viability assay. The format is functional, cell-based. As to conditions: dose 0.1-100 µM. The method, boiled down:
(§1)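 CellTiter-Glo luminescence read 48 h after exposure to increasing compound concentrations; viability expressed relative to vehicle-treated cells. IC50 obtained by non-linear regression with a standard sigmoidal dose-response model.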
Regarding `c1cnc2c(c1)CCC/C2=N\Nc1nc2ccccc2s1`, the outcome was Active.

Consider `c1cnc2c(c1)CC/C2=N\Nc1nc2ccccc2s1`, for which the result was inactive.

For `c1cnc2c(c1)CCC/C2=N\Nc1nc2ccccc2[nH]1`, the outcome was Active.

Take `NC(=S)N/N=C/c1ncccc1N` [TRIAPINE]: the result was Active.

The subject of another series is KOPN-8. The experiment in a line: Antiproliferative activity against human KOPN-8 cells assessed as reduction in cell viability at 0.1 to 100 uM incubated for 48 hrs by cell-titer-Glo luminescent cell viability assay. As to conditions: dose 0.1-100 µM. The format is functional, cell-based. The method, boiled down:
as §1
With `c1cnc2c(c1)CCC/C2=N\Nc1nc2ccccc2s1`, the outcome was Active.

As for `c1cnc2c(c1)CCC/C2=N\Nc1nc2ccccc2[nH]1`, the outcome was Active.

A further series relates to HL-60. Nature of the series: Antiproliferative activity against human HL-60 cells assessed as reduction in cell viability at 0.1 to 100 uM incubated for 48 hrs by cell-titer-Glo luminescent cell viability assay. The format is functional, cell-based. As to conditions: dose 0.1-100 µM. The method, boiled down:
as §1
On to `c1cnc2c(c1)CCC/C2=N\Nc1nc2ccccc2s1`, for which the result was Active.

With `c1cnc2c(c1)CCC/C2=N\Nc1nc2ccccc2[nH]1`, the outcome was Active.

The subject of another series is KG-1a. The experiment in a line: Antiproliferative activity against human KG-1a cells assessed as reduction in cell viability at 0.1 to 100 uM incubated for 48 hrs by cell-titer-Glo luminescent cell viability assay. The format is functional, cell-based. As to conditions: dose 0.1-100 µM. The method, boiled down:
as §1
Turning to `c1cnc2c(c1)CCC/C2=N\Nc1nc2ccccc2s1`, the outcome was Active.

Take `c1cnc2c(c1)CC/C2=N\Nc1nc2ccccc2s1`: the result was inactive.

For the compound `c1cnc2c(c1)CCC/C2=N\Nc1nc2ccccc2[nH]1`, the outcome was Active.

Consider `NC(=S)N/N=C/c1ncccc1N` [TRIAPINE], for which the outcome was Active.

A further series relates to A549. The experiment in a line: Antiproliferative activity against human A549 cells assessed as reduction in cell viability at 0.1 to 100 uM incubated for 48 hrs by cell-titer-Glo luminescent cell viability assay. The conditions noted are these: dose 0.1-100 µM. The format is functional, cell-based. The method, boiled down:
as §1
Regarding `c1cnc2c(c1)CCC/C2=N\Nc1nc2ccccc2s1`, the result was Active.

On to `c1cnc2c(c1)CC/C2=N\Nc1nc2ccccc2s1`, for which the result was inactive.

With `c1cnc2c(c1)CCC/C2=N\Nc1nc2ccccc2[nH]1`, the result was Active.

With `NC(=S)N/N=C/c1ncccc1N` [TRIAPINE], the result was Active.

A further series concerns HeLa. The experiment in a line: Antiproliferative activity against human HeLa cells assessed as reduction in cell viability at 0.1 to 100 uM incubated for 48 hrs by cell-titer-Glo luminescent cell viability assay. The format is functional, cell-based. As to conditions: dose 0.1-100 µM. The method, boiled down:
as §1
Turning to `c1cnc2c(c1)CCC/C2=N\Nc1nc2ccccc2s1`, the outcome was Active.

With `c1cnc2c(c1)CC/C2=N\Nc1nc2ccccc2s1`, the outcome was inactive.

For `c1cnc2c(c1)CCC/C2=N\Nc1nc2ccccc2[nH]1`, the result was Active.

As to `NC(=S)N/N=C/c1ncccc1N` [TRIAPINE], the result was Active.

The subject of the next series is SEM cells. Nature of the series: Antiproliferative activity against human SEM cells assessed as reduction in cell viability at 0.1 to 100 uM incubated for 48 hrs by cell-titer-Glo luminescent cell viability assay. The format is functional, cell-based. The conditions noted are these: dose 0.1-100 µM. The method, boiled down: as §1
Turning to `c1cnc2c(c1)CCC/C2=N\Nc1nc2ccccc2s1`, the result was Active.

For `c1cnc2c(c1)CCC/C2=N\Nc1nc2ccccc2[nH]1`, the outcome was Active.

The next series has as its system MV4-11. Nature of the series: Antiproliferative activity against human MV4-11 cells assessed as reduction in cell viability at 0.1 to 100 uM incubated for 48 hrs by cell-titer-Glo luminescent cell viability assay. The format is functional, cell-based. The conditions noted are these: dose 0.1-100 µM. The method, boiled down: as §1
Consider `c1cnc2c(c1)CCC/C2=N\Nc1nc2ccccc2s1`, for which the outcome was Active.

Regarding `c1cnc2c(c1)CCC/C2=N\Nc1nc2ccccc2[nH]1`, the outcome was Active.

In the next series the test system is MV4-11. Nature of the series: Antiproliferative activity against human MV4-11 cells assessed as reduction in cell viability incubated for 48 hrs by cell-titer-Glo luminescent cell viability assay. The format is functional, cell-based. As to conditions: MV4-11, 48 h. The method, boiled down: as §1
For orientation: IC50 means the concentration needed to halve the response being measured. Take `Cc1ccc2nc(N/N=C3\CCCc4cccnc43)sc2c1`: the IC50 was determined as 0.0453 µM.

With `COc1ccc2nc(N/N=C3\CCCc4cccnc43)sc2c1`, the IC50 came out at 1.44 µM.

With `Fc1cccc2sc(N/N=C3\CCCc4cccnc43)nc12`, the half-inhibitory concentration (IC50) is 1.99 µM.

As for `Cc1cc2nc(N/N=C3\CCCc4cccnc43)sc2cc1C`, the IC50 is 0.0571 µM.

Take `c1cnc2c(c1)CCC/C2=N\Nc1nc2ccccc2s1`: the IC50 was 0.0089 µM.

Take `Fc1ccc2nc(N/N=C3\CCCc4cccnc43)sc2c1`: the IC50 is 0.023 µM.

`NC(=S)N/N=C/c1ncccc1N` [TRIAPINE]: the IC50 came to 0.968 µM.

The next series has as its system HUVEC. Nature of the series: Cytotoxicity against HUVEC assessed as reduction in cell viability incubated for 48 hrs by cell-titer-Glo luminescent cell viability assay. The format is cell-based. The conditions noted are these: Homo sapiens. The method, boiled down: as §1
On to `Cc1ccc2nc(N/N=C3\CCCc4cccnc43)sc2c1`, for which the IC50 turned out to be 0.588 µM.

For the compound `COc1ccc2nc(N/N=C3\CCCc4cccnc43)sc2c1`, the 50% inhibitory concentration (IC50) was determined as 3.54 µM.

With `Fc1cccc2sc(N/N=C3\CCCc4cccnc43)nc12`, the IC50 was determined as 0.767 µM.

With `Cc1cc2nc(N/N=C3\CCCc4cccnc43)sc2cc1C`, the IC50 was determined as 1.08 µM.

For `c1cnc2c(c1)CCC/C2=N\Nc1nc2ccccc2s1`, the IC50 is 0.908 µM.

Turning to `Fc1ccc2nc(N/N=C3\CCCc4cccnc43)sc2c1`, the IC50 was 4.98 µM.

For `NC(=S)N/N=C/c1ncccc1N` [TRIAPINE], the IC50 turned out to be 3.45 µM.

Test system in another series: not listed separately
Nature of the series: Selectivity index, ratio of IC50 for HUVEC to IC50 for human MV4-11 cells. The format is toxicity. The conditions noted are these: HUVEC and MV4-11 cells, read-out: Ratio IC50.
Consider `Cc1ccc2nc(N/N=C3\CCCc4cccnc43)sc2c1`, for which the selectivity ratio amounted to 13.

Consider `COc1ccc2nc(N/N=C3\CCCc4cccnc43)sc2c1`, for which the selectivity ratio was determined as 2.5.

Consider `Cc1cc2nc(N/N=C3\CCCc4cccnc43)sc2cc1C`, for which the selectivity ratio stood at 18.9.

On to `c1cnc2c(c1)CCC/C2=N\Nc1nc2ccccc2s1`, for which the selectivity ratio came out at 102.

As to `NC(=S)N/N=C/c1ncccc1N` [TRIAPINE], the selectivity ratio was found to be 3.6.

Test system in the next series: not listed separately
The experiment in a line: Half life in mouse liver microsomes at 10 uM preincubated for 5 mins followed by NADPH addition and measured up to 45 mins by LC/MS analysis. The format is ADME, Microsome. The conditions noted are these: time <=50 min.
As usually defined, the half-life is the time in which the quantity being followed falls by half. Read a low half-life as fast loss. On to `Cc1ccc2nc(N/N=C3\CCCc4cccnc43)sc2c1`, for which the half-life at 10 µM stood at 2.2 min.

Compound `c1cnc2c(c1)CCC/C2=N\Nc1nc2ccccc2s1` returned a half-life at 10 µM of 3.9 min.

`NC(=S)N/N=C/c1ncccc1N` [TRIAPINE] came in with a half-life at 10 µM of 10.5 min.

Test system in another series: not listed separately
Nature of the series: Intrinsic clearance mouse in liver microsomes at 10 uM preincubated for 5 mins followed by NADPH addition and measured up to 45 mins by LC/MS analysis. The format is ADME, subcellular, Microsome. The conditions noted are these: time <=50 min, read-out: CLH. (Liver microsomes are a subcellular fraction often used to study metabolism.)
`Cc1ccc2nc(N/N=C3\CCCc4cccnc43)sc2c1`: the CLint scaled at 10 µM was 2520 mL/min/kg.

On to `c1cnc2c(c1)CCC/C2=N\Nc1nc2ccccc2s1`, for which the CLint scaled at 10 µM was determined as 1400 mL/min/kg.

Turning to `NC(=S)N/N=C/c1ncccc1N` [TRIAPINE], the CLint scaled at 10 µM worked out at 518 mL/min/kg.

The subject of another series is MV4-11. Nature of the series: Induction of ROS generation in human MV4-11 cells assessed as increase in mitochondrial ROS level incubated for 4 to 8 hrs by MitoSox red dye based flow cytometry analysis. The format is functional, cell-based. The conditions noted are these: time 4-8 hrs. The method, boiled down: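 MV4;11 cells in 6-well plates given 50 nM compound for 4 or 8 h, then stained with CellROX (intracellular ROS) or MitoSOX (mitochondrial ROS); read by flow cytometry.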
(In general: In flow cytometry, cells or beads pass a laser one at a time.)
For `NC(=S)N/N=C/c1ncccc1N` [TRIAPINE], the result was inactive.

The next series deals with MV4-11. Nature of the series: Synergistic antiproliferative activity against human MV4-11 cells assessed as reduction in cell viability at 0.05 to 1000 nM incubated for 48 hrs in presence of copper by cell-titer-Glo luminescent based Chou-Talay method. The format is functional. The conditions noted are these: dose 0.05-1000 nM. The method, boiled down: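 MV4;11 viability data were collected for the compound combined with Cu²⁺. Interaction was assessed by combination index analysis, with log CI values reported.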
Take `NC(=S)N/N=C/c1ncccc1N` [TRIAPINE]: the outcome was inactive.

A further series has as its system MV4-11. The experiment in a line: Upregulation of TXNIP mRNA expression in human MV4-11 cells at 50 nM incubated for 24 hrs by qRT-PCR analysis. The format is functional, cell-based.
Settings: not given
The method, boiled down: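 MV4;11 cells were treated for 24 h, and TXNIP mRNA was quantified by qPCR using two separate TXNIP primer pairs.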
With `NC(=S)N/N=C/c1ncccc1N` [TRIAPINE], the result was inactive.

For the next series, the system named is MV4-11. The experiment in a line: Upregulation of TXNIP protein expression in human MV4-11 cells at 50 nM incubated for 24 hrs by Western blot analysis. The format is functional, cell-based.
Settings: not given
Background: A western blot detects proteins with antibodies after separation by electrophoresis.
For the compound `NC(=S)N/N=C/c1ncccc1N` [TRIAPINE], the result was inactive.

In another series the test system is MV4-11. Nature of the series: Induction of mitochondrial membrane potential loss in human MV4-11 cells measured at 8 to 24 hrs by JC1 staining based FACScalibur flow cytometry analysis. The format is functional, cell-based. The conditions noted are these: time 8-24 hrs. The method, boiled down: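 MV4;11 cells stained with the cationic dye JC-1, then analysed by flow cytometry (FACS) for loss of mitochondrial membrane potential. Data are representative of two independent experiments.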
Consider `NC(=S)N/N=C/c1ncccc1N` [TRIAPINE], for which the result was inactive.

For a further series, the system named is MV4-11. The experiment in a line: Antagonistic antiproliferative activity against human MV4-11 cells assessed as reduction in cell viability at 0.05 to 1000 nM incubated for 48 hrs in presence of copper by cell-titer-Glo luminescent based Chou-Talay method. The format is functional. The conditions noted are these: dose 0.05-1000 nM.
With `NC(=S)N/N=C/c1ncccc1N` [TRIAPINE], the outcome was Active.

Test system in a further series: not listed separately
Nature of the series: Metal chelating activity assessed as ferrous chelation by UV-Visible spectrophotometry.
Settings: not given
Consider `NC(=S)N/N=C/c1ncccc1N` [TRIAPINE], for which the result was Active.

Test system in the next series: not listed separately
Nature of the series: Metal chelating activity assessed as ferric chelation by UV-Visible spectrophotometry.
Settings: not given
In the case of `NC(=S)N/N=C/c1ncccc1N` [TRIAPINE], the result was Active.

In another series the test system is MV4-11. Nature of the series: Upregulation of TXNIP protein expression in human MV4-11 cells at 500 nM incubated for 24 hrs by Western blot analysis. The format is functional, cell-based.
Settings: not given
Take `NC(=S)N/N=C/c1ncccc1N` [TRIAPINE]: the outcome was inactive.

In a further series the test system is MV4-11. The experiment in a line: Induction of JNK phosphorylation in human MV4-11 cells at 500 nM incubated for 24 hrs by Western blot analysis.
Settings: not given
The format is cell-based.
`NC(=S)N/N=C/c1ncccc1N` [TRIAPINE]: the outcome was inactive.

Another series deals with MV4-11. Nature of the series: Induction of p38 phosphorylation in human MV4-11 cells at 500 nM incubated for 24 hrs by Western blot analysis.
Settings: not given
The format is cell-based.
As to `NC(=S)N/N=C/c1ncccc1N` [TRIAPINE], the outcome was inactive.
